bovine MsrA act: bovine MsrA enzyme activators, primary screen, biochemical, absorbance, HTS; Methionine sulfoxide reductase A (Bos taurus); purified bovine MsrA, absorbance read-out; activation, % at 10.6 µM; actives 0.3% (n = 360,000); in the data active = activation above about 7.5%;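 note: 0% = vehicle and 100% = reference activator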
MsrA inh: bovine MsrA enzyme inhibitors, primary screen, biochemical, absorbance, HTS; actives 0.75% (n = 360,000); purified bovine MsrA, absorbance read-out; inhibition, % at 15.5 µM; Methionine sulfoxide reductase A (Bos taurus); AID 651718, 2012; in the data active = inhibition above about 4.5%;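 note: 0% = vehicle wells with enzyme and 100% = reference inhibitor wells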
TbMetRS inhib: T. brucei MetRS inhibitors, primary screen, biochemical, luminescence. methionyl-tRNA synthetase (Trypanosoma brucei brucei). purified T. brucei MetRS, ATP depletion, Kinase-Glo luminescence. inhibition, % at 11.9 µM. actives 0.4% (n = 360,000). AID 624268, 2012;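 active = inhibition above a per-plate cutoff of the control wells' mean inhibition plus 3 SD, cut at about 5.5% in these data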;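 note: 0% = DMSO wells median and 100% = median of wells with control inhibitor compound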
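Material – parasite MetRS enzyme · Medium – HEPES-MgCl2-KCl buffer plus DTT, spermine, BSA, pyrophosphatase · Reagent – ATP, methionine and E. coli bulk tRNA substrates · Times – 15 min enzyme-compound preincubation, 2 h reaction, 10 min detection, 25 °C · Measured by – luminescence of leftover ATP · Evaluation – percent inhibition relative to median high and low control wells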
HTR2A ag: mouse Htr2a agonists via beta-arrestin recruitment, primary screen, cell-based, luminescence. CHO-K1 mHTR2A beta-arrestin complementation; percent of 30 µM serotonin response. actives 0.66% (n = 360,000). activation, % at 7.6 µM;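 active = activation above a run cutoff, the mean activation of all tested compounds plus 3 SD, cut at about 14% in these data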;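 note: 0% = plate median of compound wells and 100% = 30 µM serotonin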
AI-2 QS modul: Vibrio harveyi AI-2 quorum sensing modulators, primary screen, JMH597 strain, luminescence/OD600 ratio | Vibrio harveyi JMH597 AI-2 luminescence/OD600 ratio, 9 h; active compounds read low; strain lacks LuxN and CqsS sensors; 0 = neutral-control median | activity change, % at 7.5 µM | actives 0.4% (n = 300,000); in the data active = activity change below about -75%, passing the limit was not always enough;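 note: luminescence divided by OD600 gain over 9 h not by final OD600 alone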
AHR activator: AHR activators, primary screen, cell-based, luminescence, luciferase reporter, human. Aryl hydrocarbon receptor (Homo sapiens), P35869. actives 2.5% (n = 320,000). AHR-responsive luciferase reporter cells. activation, % at 5 µM. AID 2796, 2010; in the data active = activation above about 47%;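 note: 0% = vehicle wells and 100% = reference agonist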
Target sequence (P35869 whole entry, looked up): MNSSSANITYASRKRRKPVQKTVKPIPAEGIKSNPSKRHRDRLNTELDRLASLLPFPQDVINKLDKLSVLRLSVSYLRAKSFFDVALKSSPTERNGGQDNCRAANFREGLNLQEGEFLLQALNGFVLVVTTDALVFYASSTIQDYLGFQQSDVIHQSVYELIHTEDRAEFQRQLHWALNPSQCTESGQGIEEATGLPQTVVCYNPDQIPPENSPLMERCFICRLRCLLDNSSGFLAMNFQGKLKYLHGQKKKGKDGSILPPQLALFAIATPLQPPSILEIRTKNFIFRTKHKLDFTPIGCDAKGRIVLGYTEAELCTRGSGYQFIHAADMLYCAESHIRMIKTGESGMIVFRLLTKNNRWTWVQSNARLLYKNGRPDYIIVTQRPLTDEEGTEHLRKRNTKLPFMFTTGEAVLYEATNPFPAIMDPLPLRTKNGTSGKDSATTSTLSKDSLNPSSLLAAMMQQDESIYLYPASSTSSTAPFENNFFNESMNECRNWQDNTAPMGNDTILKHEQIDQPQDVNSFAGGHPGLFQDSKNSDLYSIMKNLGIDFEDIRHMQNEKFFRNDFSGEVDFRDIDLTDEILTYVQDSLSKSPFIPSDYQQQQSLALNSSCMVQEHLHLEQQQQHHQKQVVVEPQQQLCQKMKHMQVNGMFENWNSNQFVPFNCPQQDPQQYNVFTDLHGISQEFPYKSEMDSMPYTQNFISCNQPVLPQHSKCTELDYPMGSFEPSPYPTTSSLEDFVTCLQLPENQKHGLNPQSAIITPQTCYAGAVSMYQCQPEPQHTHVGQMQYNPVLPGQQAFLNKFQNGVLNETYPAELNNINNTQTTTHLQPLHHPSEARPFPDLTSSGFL
MsrA act confirm: bovine MsrA activators, retest, confirmation, biochemical, absorbance, HTS. shares compounds with bovine MsrA act. purified bovine MsrA, absorbance read-out. activation, % at 10.6 µM. actives 12% (n = 1,000). AID 602270, 2012; in the data active = activation above about 4%;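 note: enzyme coupled to thioredoxin and thioredoxin reductase with NADPH; 0% = vehicle wells and 100% = reference activator wells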
* hit, by the source's call; x = no result shown. An excerpt weighted towards active compounds, which were near 4.4% of everything screened.

SMILES	bovine MsrA act	MsrA inh	TbMetRS inhib	HTR2A ag	AI-2 QS modul	AHR activator	MsrA act confirm
c1ccc(C2Nc3ccccc3-c3nc4ccccc4n32)cc1 (stereo not drawn)	-9.3	2.2	-2.4	1.2	15.5	41.1	x
COc1ccc(Cn2nnnc2C(c2cccs2)N2CCOCC2)cc1 (stereo not drawn)	7.8*	0.0	0.0	3.8	-6.9	1.0	-1.0
CCCCS(=O)(=O)N1CCCc2nc(-c3ccccc3)ccc21	x	-0.3	x	x	x	x	x
CC1(C(=O)Nc2cccc(C(F)(F)F)c2)Cc2c(-c3ccc4c(c3)OCO4)ccnc2O1 (stereo not drawn)	-1.4	-0.3	-0.2	4.6	x	x	x
COC(=O)[C@@H](NC(=O)c1ccc2c(c1)S(=O)(=O)c1ccccc1C2=O)C(C)C	-4.4	0.2	0.3	-2.1	34.9	-0.3	x
CCCn1c(=O)c2ccccc2n2c(SCC(=O)c3ccccc3)nnc12	12.3*	-0.1	-0.2	2.0	32.5	0.1	-3.3
C(=Nc1ccc(N2CCOCC2)cc1)c1c[nH]c2ccccc12	11.6*	0.2	0.6	1.7	12.2	16.7	0.0
Cc1nnc(Sc2c(N)n(C)c(=O)[nH]c2=O)s1	11.5*	-1.4	0.0	4.2	36.4	5.1	-1.5
CCOc1ccc(C(=O)NC2CCN(C(=O)NCc3ccccc3)CC2)cc1	9.6*	0.0	-0.1	-1.7	18.2	0.1	-0.7
NCCCCCc1nnc(SCc2ccc(Cl)c(Cl)c2)o1	8.3*	0.2	1.1	-5.5	-1.0	1.2	1.2
COc1ccc(CC(=O)Nc2ccc(S(=O)(=O)NC(C)C)cc2)cc1	-7.9	-0.8	-1.0	-3.1	-53.2	-4.3	x
CC(C)C[C@H]1CN(CCCC[C@@H]2CNC(=O)C(=O)N2CCc2ccccc2)C(=O)C(=O)N1Cc1ccccc1	19.1*	0.6	-1.0	-0.5	x	x	-4.2
CC(NC(=S)Nc1c(Br)cccc1OC(F)F)C(C)(C)C (stereo not drawn)	9.0*	-0.5	-0.3	3.4	16.4	3.5	-0.3
Cc1ccccc1NC(=O)c1cn(-c2ccccc2)nc1-c1ccccc1	-15.4	0.1	-1.0	10.7	15.2	8.4	x
COc1ccc(C(CNC(=O)CCNS(=O)(=O)c2ccccc2)N2CCOCC2)cc1 (stereo not drawn)	-2.0	0.9	-0.1	-2.4	x	x	x
Cc1cc(C)c2c(-n3cccc3)c(C(=O)NNS(=O)(=O)c3ccc(Br)cc3)sc2n1	8.5*	1.3	-0.3	2.9	29.6	1.4	-1.9
Nc1[nH]c(C(=O)c2ccc(Br)cc2)c(-c2ccccn2)c1C(=O)NCCc1c[nH]c2ccccc12	x	0.6	x	x	x	x	x
CCNC(=O)N(C)c1nncnc1C(=O)NC	21.1*	-0.8	-0.5	5.7	-1.1	x	-1.6
COc1ccc(F)cc1S(=O)(=O)N1CCc2ccccc2C1	0.5	-0.1	-0.3	2.7	x	x	x
O=C(CN1CCCCC1)Nc1nc(-c2ccccc2)cs1	-2.6	-0.6	-0.3	-0.6	-4.9	7.7	x
COc1ccc(-c2csc(NC(=O)C3CCN(C(=O)c4ccc(F)cc4)CC3)n2)cc1OC	-1.6	-0.6	-0.2	2.3	18.7	-3.5	x
O=C(O)[C@@H]1Cc2ccccc2N1	8.2*	0.9	-0.3	0.8	12.3	19.7	-2.2
O=C(NCCN1CCOCC1)c1ccccc1Cl	16.9*	-0.5	-0.8	12.3	1.0	x	-0.8
CN(Cc1ccccc1)C(=O)c1cccc(NC(=O)C2CCCN(C(=O)OC(C)(C)C)C2)c1 (stereo not drawn)	7.7*	-0.9	-0.1	-3.7	x	3.2	-2.3
CCc1ccc[n+](-c2[nH]c(=O)sc2/C=N/N=C(\[O-])CCn2c3ccccc3c3ccccc32)c1	-5.0	3.3	-0.4	6.1	x	-1.9	x
C[C@H](O)[C@@H]1C(=O)N2CCc3c([nH]c4c(-c5ccccc5)cccc34)[C@@H]2C[C@@H]1N(C)CC1CCCCC1	x	0.5	x	x	x	x	x
